≈ marks a conversion by molar mass, not a printed value. Calls of active or inactive are those of the source. No cut-off for these calls is given here.
Tests used:
[1] = test system: Mycobacterium tuberculosis; assay: Antimicrobial activity against Mycobacterium tuberculosis H37Rv by microbroth dilution method; format: functional
Enterococcus faecalis = assay: Antimicrobial activity against Enterococcus faecalis ATCC 33186 by microbroth dilution method; format: functional
Staphylococcus aureus [2] = assay: Antimicrobial activity against methicillin-sensitive Staphylococcus aureus ATCC 29213 by microbroth dilution method; format: functional
Escherichia coli [3] = assay: Antimicrobial activity against Escherichia coli K-12 by microbroth dilution method; format: functional
Escherichia coli [4] = assay: Antimicrobial activity against tolC-deficient Escherichia coli by microbroth dilution method; format: functional
Staphylococcus aureus [5] = assay: Antimicrobial activity against methicillin-resistant Staphylococcus aureus NRS 70 by microbroth dilution method; format: functional
Klebsiella pneumoniae = assay: Antimicrobial activity against Klebsiella pneumoniae ATCC 33495 at >200 ug/ml by microbroth dilution method; format: functional
Pseudomonas aeruginosa = assay: Antimicrobial activity against Pseudomonas aeruginosa PAO1 at >200 ug/ml by microbroth dilution method; format: functional
[6] = Solubility of the compound in DMEM/FBS medium; format: physicochemical
Method in brief: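 Solubility limit estimated from 2-fold serial dilutions in DMEM with 5% FBS kept overnight at 37 °C; highest concentration with no visible precipitate taken.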

Vero = assay: Cytotoxicity against african green monkey Vero cells assessed as reduction in cell viability by MTT assay; format: cell-based; details: Chlorocebus sabaeus
Method in brief: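 Vero kidney epithelial cells (ATCC CCL-81) in DMEM/10% FBS, trypsinized, seeded near 10% confluence, left overnight to adhere; medium swapped for DMEM/FBS with 2-fold serial compound dilutions.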

[7] = Selectivity index, ratio of CC50 for african green monkey Vero cells to IC50 for methicillin-resistant Staphylococcus aureus NRS 70; format: functional
Method in brief: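 Vero kidney epithelial cells were grown in DMEM/10% FBS, trypsinized, seeded at about 10% confluence and left overnight to adhere. They were then exposed to 2-fold serial compound dilutions in DMEM/FBS, and viability was read by MTT after overnight solubilization. SI = cytotoxic IC50 divided by MIC against MRSA.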

Staphylococcus aureus [8] = assay: Bactericidal activity against Staphylococcus aureus Newman assessed as log reduction in bacterial cell count at 4 times MIC up to 24 hrs by time-kill assay relative to control; format: functional
Staphylococcus aureus [9] = assay: Bactericidal activity against Staphylococcus aureus Newman assessed as log reduction in bacterial cell count at MIC up to 24 hrs by time-kill assay relative to control; format: functional
Staphylococcus aureus [10] = assay: Disruption of membrane potential in Staphylococcus aureus Newman assessed as […] at 4 times MIC using DiOC2(3) probe by fluorescence assay; format: functional
Method in brief: (§1)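 S. aureus Newman grown to OD600nm ≈ 0.3 in Mueller–Hinton II, stained with DiOC2(3) and run on flow cytometry; red/green fluorescence ratio gives membrane potential. CCCP positive control, vancomycin negative control.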

Staphylococcus aureus [11] = assay: Disruption of membrane potential in Staphylococcus aureus Newman assessed as […] using DiOC2(3) probe by fluorescence assay; format: functional; method in brief: as §1
[12] = Inhibition of purified recombinant Escherichia coli topoisomerase 1 assessed as relaxation of supercoiled plasmid DNA after 30 mins by electrophoretic analysis
[13] = Inhibition of Escherichia coli topoisomerase 4 assessed as inhibition of decatenation of catenated kinetoplast DNA after 30 mins by electrophoretic analysis
Staphylococcus aureus [14] = assay: Antimicrobial activity against Staphylococcus aureus Newman; format: functional

## CC1(C)C2CC=C(/C=C/C(=O)c3ccc(O)cc3O)C1C2 (stereo not drawn)
[1]
  MIC: 100 µg/mL (≈ 352 µM)
Enterococcus faecalis
  MIC: 3.13 µg/mL (≈ 11 µM)
Staphylococcus aureus [2]
  MIC: 1.56 µg/mL (≈ 5.49 µM)
Escherichia coli [3]
  MIC: > 200 µg/mL
Escherichia coli [4]
  MIC: 1.56 µg/mL (≈ 5.49 µM)
Staphylococcus aureus [5]
  MIC: 1.56 µg/mL (≈ 5.49 µM)
Klebsiella pneumoniae
  MIC: > 200 µg/mL
Pseudomonas aeruginosa
  MIC: > 200 µg/mL
[6]
  solubility: > 200 µg/mL
Vero
  IC50: 6.9 µg/mL (≈ 24.3 µM)
[7]
  Selectivity Index: 4.4
Staphylococcus aureus [8]
  LCK: >6
Staphylococcus aureus [9]
  LCK: 3
Staphylococcus aureus [10]
  Activity: Active
Staphylococcus aureus [11]
  Activity: Dose-dependent effect
[12]
  IC50: > 500 µM
[13]
  IC50: 60 µM
Staphylococcus aureus [14]
  MIC: 1.56 µg/mL (≈ 5.49 µM)
